Experimental data from ChEMBL document CHEMBL4152262, “Design, synthesis and evaluation of novel multi-target-directed ligands for treatment of Alzheimer's disease based on coumarin and lipoic acid scaffolds” (Eur J Med Chem, 2018).
Activity calls are given as the source filed them. The rule behind the calls is not given here.

Tests used:
[1] = Metal chelating activity assessed as compound-Mg2+ complex formation at 20 uM after 30 mins by UV-visible spectrophotometric analysis
How it was run: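 Compound (final 20 µM in methanol) mixed with metal salt (CuCl2, FeSO4, ZnCl2, AlCl3, MgCl2 or CaCl2, final 20 µM in methanol). After 30 min at room temperature, UV spectra recorded from 200 to 500 nm in 1-cm quartz cells on a dual-beam spectrophotometer.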

Cholinesterase = Cholinesterase (Equus caballus, UniProt P81908); assay: Inhibition of equine serum BuChE using butyrylthiocholine iodide as substrate pretreated for 5 mins followed by substrate addition by Ellman's method
How it was run: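 Ellman assay with horse serum BuChE (5 IU/mL) in 0.1 M phosphate buffer pH 8.0 with DTNB. Compound was preincubated with enzyme 5 min, then butyrylthiocholine iodide was added. Absorbance read at 412 nm. IC50 from a log concentration vs % inhibition curve; triplicate runs.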

[2] = target: Acetylcholinesterase (Homo sapiens) (UniProt P22303); assay: Potency index, ratio of compound effect to donepezil effect for inhibition of recombinant human AChE-induced amyloid beta (1 to 42) aggregation at 100 uM
How it was run: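 Prefibrillated Aβ1-42 (prepared 72 h at 37 °C in PBS/1% ammonium hydroxide) was coincubated with human recombinant AChE (0.01 u/mL) in 0.05 M KP buffer pH 7.4, 37 °C, 48 h, with or without compound or donepezil at 100 µM. ThT added; fluorescence read at ex 448/em 490 nm. % inhibition from intensities with vs without inhibitor; three experiments.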

[3] = target: Amyloid-beta precursor protein (Homo sapiens) (UniProt P05067); assay: Inhibition of amyloid beta (1 to 42) (unknown origin) self-induced aggregation at 100 uM incubated for 48 hrs by thioflavin-T fluorescence assay relative to control
PC-12 [4] = assay: Neuroprotection against H2O2-induced cell death in rat PC12 cells assessed as cell viability at 5 uM preincubated for 3 hrs followed by H2O2 stimulation measured after 2 hrs by MTT assay (reference value: 25.2 to 41.8%); format: functional; details: read-out: Activity
PC-12 [5] = assay: Inhibition of H2O2-induced ROS generation in rat PC12 cells assessed as intracellular ROS level at 10 uM preincubated for 6 hrs followed by H2O2 addition measured after 18 hrs by DCFH-DA staining based fluorimetric method relative to control; format: functional; design: scale not given: the % may be the effect or the level left
How it was run: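 PC12 cells at 1×10^4/well in RPMI with 10% FBS and penicillin/streptomycin, 24 h at 37 °C, 5% CO2. Test samples (1, 5, 10, 50 µM; ≤0.5% DMSO) for 6 h, PBS wash, then H2O2 150 µM for 18 h. Loaded with 10 µM DCFH-DA for 30 min at 37 °C in the dark, washed twice. DCF fluorescence read at ex 485/em 528 nm as % of untreated control. Three independent experiments, mean ± SEM.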

SH-SY5Y = assay: Inhibition of amyloid beta (1 to 42) (unknown origin)-induced cell death in human SH-SY5Y cells assessed as cell viability at 10 uM preincubated for 3 hrs followed by amyloid beta (1 to 42) addition measured after 24 hrs by MTT assay relative to control; format: functional; details: read-out: Activity
How it was run: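 SH-SY5Y cells grown in DMEM with 10% FBS, 1% L-glutamine and antibiotics, seeded at 5×10^3/well. Pretreated 3 h with compound (10 or 50 µM), then Aβ1-42 10 µM added for 24 h. MTT, formazan dissolved in DMSO, A570. Viability as blank-corrected % of untreated control; three independent experiments, mean ± SEM.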

PC-12 [6] = assay: Neuroprotection against H2O2-induced cell death in rat PC12 cells assessed as cell viability at 50 uM preincubated for 3 hrs followed by H2O2 stimulation measured after 2 hrs by MTT assay (reference value: 25.2 to 41.8%); format: functional; details: read-out: Activity

Amyloid-beta precursor protein (Homo sapiens), sequence (P05067 whole entry): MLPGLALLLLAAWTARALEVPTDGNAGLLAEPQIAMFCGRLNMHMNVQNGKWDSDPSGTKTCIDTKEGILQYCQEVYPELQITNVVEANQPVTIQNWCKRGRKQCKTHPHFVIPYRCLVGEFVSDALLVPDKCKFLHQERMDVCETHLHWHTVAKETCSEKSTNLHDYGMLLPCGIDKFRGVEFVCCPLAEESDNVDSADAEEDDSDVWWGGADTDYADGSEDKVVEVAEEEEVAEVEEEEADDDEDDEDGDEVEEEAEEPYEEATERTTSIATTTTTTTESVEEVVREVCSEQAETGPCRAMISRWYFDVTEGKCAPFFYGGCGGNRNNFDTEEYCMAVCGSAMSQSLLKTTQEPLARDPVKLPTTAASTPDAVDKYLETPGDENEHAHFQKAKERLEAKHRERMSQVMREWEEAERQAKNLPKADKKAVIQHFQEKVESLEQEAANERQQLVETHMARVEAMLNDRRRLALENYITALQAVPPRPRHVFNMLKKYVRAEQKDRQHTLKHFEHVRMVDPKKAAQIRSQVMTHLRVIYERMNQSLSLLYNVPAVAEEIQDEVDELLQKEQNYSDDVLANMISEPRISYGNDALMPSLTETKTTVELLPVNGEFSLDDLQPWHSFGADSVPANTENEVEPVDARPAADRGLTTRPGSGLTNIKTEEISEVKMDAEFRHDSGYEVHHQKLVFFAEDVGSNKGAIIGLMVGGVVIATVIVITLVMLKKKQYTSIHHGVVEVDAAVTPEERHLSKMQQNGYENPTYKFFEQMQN
Cholinesterase, sequence (P81908 whole entry): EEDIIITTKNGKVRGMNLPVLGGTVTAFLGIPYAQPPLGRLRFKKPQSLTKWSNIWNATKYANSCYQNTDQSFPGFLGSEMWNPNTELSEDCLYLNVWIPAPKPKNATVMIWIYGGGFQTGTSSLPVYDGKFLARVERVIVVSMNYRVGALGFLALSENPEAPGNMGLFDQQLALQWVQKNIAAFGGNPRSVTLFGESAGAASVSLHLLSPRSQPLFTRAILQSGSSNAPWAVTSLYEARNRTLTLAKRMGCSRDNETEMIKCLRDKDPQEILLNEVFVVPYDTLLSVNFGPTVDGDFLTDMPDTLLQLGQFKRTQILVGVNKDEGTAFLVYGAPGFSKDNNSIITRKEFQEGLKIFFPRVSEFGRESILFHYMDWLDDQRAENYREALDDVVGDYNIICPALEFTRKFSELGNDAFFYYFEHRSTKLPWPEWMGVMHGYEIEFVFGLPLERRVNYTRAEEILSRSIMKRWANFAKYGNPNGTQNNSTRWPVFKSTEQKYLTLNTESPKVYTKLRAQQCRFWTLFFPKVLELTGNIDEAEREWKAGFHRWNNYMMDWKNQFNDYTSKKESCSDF
Acetylcholinesterase (Homo sapiens), sequence (P22303 whole entry): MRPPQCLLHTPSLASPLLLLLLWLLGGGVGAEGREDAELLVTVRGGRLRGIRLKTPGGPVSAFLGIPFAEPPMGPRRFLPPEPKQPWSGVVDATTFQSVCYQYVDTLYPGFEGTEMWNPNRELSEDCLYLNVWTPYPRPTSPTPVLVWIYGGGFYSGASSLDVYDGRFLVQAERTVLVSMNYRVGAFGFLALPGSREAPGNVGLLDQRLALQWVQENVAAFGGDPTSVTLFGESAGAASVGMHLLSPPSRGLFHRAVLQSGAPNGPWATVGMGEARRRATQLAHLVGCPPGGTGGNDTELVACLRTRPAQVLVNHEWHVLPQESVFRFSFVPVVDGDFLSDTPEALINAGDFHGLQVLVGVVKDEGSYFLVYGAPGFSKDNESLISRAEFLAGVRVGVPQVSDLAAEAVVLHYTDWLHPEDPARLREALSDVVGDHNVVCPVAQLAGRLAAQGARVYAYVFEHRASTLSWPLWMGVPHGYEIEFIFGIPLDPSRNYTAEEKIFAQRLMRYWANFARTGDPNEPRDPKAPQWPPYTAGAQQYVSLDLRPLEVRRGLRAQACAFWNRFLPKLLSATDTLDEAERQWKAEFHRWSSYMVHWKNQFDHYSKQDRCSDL

COc1ccc(-c2cc3ccc(OCCCn4cc(CNC(=O)CCCCC5CCSS5)nn4)cc3oc2=O)cc1OC (stereo not drawn)
Activity [1]: inactive
IC50 (Cholinesterase): 49.4 µM
Ratio [2]: 2
inhibition [3]: 51.2%
viability at 5 µM (PC-12 [4]): 40.6%
Activity (PC-12 [5]): 43.04%
viability at 10 µM (SH-SY5Y): 64.7%
viability at 50 µM (PC-12 [6]): 49.5%
